ChEMBL document CHEMBL1145421, “Discovery of novel antitumor antimitotic agents that also reverse tumor resistance” (J Med Chem, 2007)
Each block holds one molecule with its values, some of them ahead of it. The source made the active and inactive calls. The rule behind the calls is not given here.

Columns and labels:
NCI/ADR-RES = assay: Growth inhibition of NCI/ADR-RES cells; assay type: functional; settings: Homo sapiens
MDA-MB-231 = assay: Growth inhibition of MDA-MB-231 cells; assay type: functional; settings: Homo sapiens
Hs-578T = assay: Growth inhibition of HS578T cells; assay type: functional; settings: Homo sapiens
MDA-MB-435 = assay: Growth inhibition of MDA-MB-435 cells; assay type: functional; settings: Homo sapiens
BT-549 = assay: Growth inhibition of BT549 cells; assay type: functional; settings: Homo sapiens
T47D = assay: Growth inhibition of T47D cells; assay type: functional; settings: Homo sapiens
MDA-N = assay: Growth inhibition of MDA-N cells; assay type: functional; settings: Homo sapiens
[1] = Cytotoxicity against human T24 cells after 48 hrs by SRB binding assay; assay type: cell-based; settings: T-24, 48 h
CCRF-CEM = assay: Growth inhibition of CCRF-CEM cells; assay type: functional; settings: Homo sapiens
HL-60 [2] = assay: Growth inhibition of HL60 cells; assay type: functional; settings: Homo sapiens
K562 = assay: Growth inhibition of K562 cells; assay type: functional; settings: Homo sapiens
MOLT-4 = assay: Growth inhibition of MOLT4 cells; assay type: functional; settings: Homo sapiens
RPMI-8226 = assay: Growth inhibition of RPMI8226 cells; assay type: functional; settings: Homo sapiens
SR = assay: Growth inhibition of SR cells; assay type: functional; settings: Homo sapiens
A549 = assay: Growth inhibition of A549 cells; assay type: functional; settings: Homo sapiens
EKVX = assay: Growth inhibition of EKVX cells; assay type: functional; settings: Homo sapiens
HOP-92 = assay: Growth inhibition of HOP92 cells; assay type: functional; settings: Homo sapiens
NCI-H226 = assay: Growth inhibition of NCI-H226 cells; assay type: functional; settings: Homo sapiens
NCI-H23 = assay: Growth inhibition of NCI-H23 cells; assay type: functional; settings: Homo sapiens
[3] = Growth inhibition of NCI-H322 cells; assay type: functional; settings: Homo sapiens
NCI-H460 = assay: Growth inhibition of NCI-H460 cells; assay type: functional; settings: Homo sapiens
NCI-H522 = assay: Growth inhibition of NCI-H522 cells; assay type: functional; settings: Homo sapiens
COLO 205 = assay: Growth inhibition of COLO205 cells; assay type: functional; settings: Homo sapiens
HCC 2998 = assay: Growth inhibition of HCC2998 cells; assay type: functional; settings: Homo sapiens
HCT-116 = assay: Growth inhibition of HCT116 cells; assay type: functional; settings: Homo sapiens
HCT-15 = assay: Growth inhibition of HCT15 cells; assay type: functional; settings: Homo sapiens
HT-29 = assay: Growth inhibition of HT29 cells; assay type: functional; settings: Homo sapiens
KM12 = assay: Growth inhibition of KM12 cells; assay type: functional; settings: Homo sapiens
SW-620 = assay: Growth inhibition of SW620 cells; assay type: functional; settings: Homo sapiens
SF-268 = assay: Growth inhibition of SF268 cells; assay type: functional; settings: Homo sapiens
SF-295 = assay: Growth inhibition of SF295 cells; assay type: functional; settings: Homo sapiens
SF-539 = assay: Growth inhibition of SF539 cells; assay type: functional; settings: Homo sapiens
SNB-19 = assay: Growth inhibition of SNB19 cells; assay type: functional; settings: Homo sapiens
SNB-75 = assay: Growth inhibition of SNB75 cells; assay type: functional; settings: Homo sapiens
U-251 = assay: Growth inhibition of U251 cells; assay type: functional; settings: Homo sapiens
[4] = Growth inhibition of LOX IMV1 cells; assay type: functional; settings: Homo sapiens
Malme-3M = assay: Growth inhibition of MALME-3M cells; assay type: functional; settings: Homo sapiens
M14 = assay: Growth inhibition of M14 cells; assay type: functional; settings: Homo sapiens
SK-MEL-2 = assay: Growth inhibition of SK-MEL-2 cells; assay type: functional; settings: Homo sapiens
SK-MEL-28 = assay: Growth inhibition of SK-MEL-28 cells; assay type: functional; settings: Homo sapiens
SK-MEL-5 = assay: Growth inhibition of SK-MEL-5 cells; assay type: functional; settings: Homo sapiens
UACC-257 = assay: Growth inhibition of UACC257 cells; assay type: functional; settings: Homo sapiens
UACC-62 = assay: Growth inhibition of UACC62 cells; assay type: functional; settings: Homo sapiens
IGROV-1 = assay: Growth inhibition of IGROV1 cells; assay type: functional; settings: Homo sapiens
OVCAR-3 = assay: Growth inhibition of OVCAR-3 cells; assay type: functional; settings: Homo sapiens
OVCAR-4 = assay: Growth inhibition of OVCAR4 cells; assay type: functional; settings: Homo sapiens
OVCAR-5 = assay: Growth inhibition of OVCAR5 cells; assay type: functional; settings: Homo sapiens
OVCAR-8 = assay: Growth inhibition of OVCAR8 cells; assay type: functional; settings: Homo sapiens
SK-OV-3 = assay: Growth inhibition of SKOV3 cells; assay type: functional; settings: Homo sapiens
786-0 = assay: Growth inhibition of 786-0 cells; assay type: functional; settings: Homo sapiens
A498 = assay: Growth inhibition of A498 cells; assay type: functional; settings: Homo sapiens
ACHN = assay: Growth inhibition of ACHN cells; assay type: functional; settings: Homo sapiens
CAKI-1 = assay: Growth inhibition of CAKI1 cells; assay type: functional; settings: Homo sapiens
RXF 393 = assay: Growth inhibition of RXF393 cells; assay type: functional; settings: Homo sapiens
SN12C = assay: Growth inhibition of SN12C cells; assay type: functional; settings: Homo sapiens
TK-10 = assay: Growth inhibition of TK10 cells; assay type: functional; settings: Homo sapiens
UO-31 = assay: Growth inhibition of UO31 cells; assay type: functional; settings: Homo sapiens
PC-3 = assay: Growth inhibition of PC3 cells; assay type: functional; settings: Homo sapiens
DU-145 = assay: Growth inhibition of DU145 cells; assay type: functional; settings: Homo sapiens
MCF7 [5] = assay: Growth inhibition of MCF7 cells; assay type: functional; settings: Homo sapiens
MCF7 [6] = assay: Cytotoxicity against human MCF7 cells after 48 hrs by SRB binding assay; assay type: functional, cell-based; settings: MCF7, 48 h
In short: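 Drug-sensitive MCF-7 cells seeded at ~15% confluency and allowed 24 h recovery. Exposed 48 h to graded concentrations. Survival measured by SRB binding as % decrease versus ethanol-vehicle controls, mean of triplicate wells.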

[7] = Cytotoxicity against Pgp overexpressing human NCI/ADR cells after 48 hrs by SRB binding assay; assay type: functional, cell-based; settings: NCI/ADR-RES
In short: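 NCI/ADR (Pgp-overexpressing) cells seeded at ~15% confluency and allowed 24 h to attach. Exposed 48 h to graded concentrations, as solubility allowed, without vinblastine. Survival measured by sulforhodamine B binding as % decrease in SRB binding versus ethanol-vehicle controls, mean of three wells per condition.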

[8] = Cytotoxicity against MRP1 overexpressing human MCF7/VP cells after 48 hrs by SRB binding assay; assay type: functional, cell-based
In short: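 MCF-7/VP (MRP1-expressing, Pgp-negative) cells seeded at ~15% confluency and allowed 24 h to attach. Exposed 48 h to graded concentrations without vincristine. Survival measured by SRB binding versus ethanol controls.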

MCF7 [9] = assay: Growth inhibition of Pgp deficient MCF7 cells expressing MRP1; assay type: functional, cell-based; settings: Homo sapiens
In short: (§1)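 NCI/ADR (Pgp-overexpressing) or MCF-7/VP (MRP1-expressing, Pgp-negative) cells were seeded at about 15% confluency and allowed to attach for 24 h. They were then exposed for 48 h to varying compound concentrations, limited by solubility, without added vinca drug. Survival was read by sulforhodamine B binding against ethanol solvent controls. Each value is the mean of three equally treated wells.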

[10] = Growth inhibition of NCI/ADR cells expressing Pgp/MRP1; assay type: functional, cell-based; settings: Homo sapiens, NCI/ADR-RES; in short: as §1
[11] = Growth inhibition of Pgp deficient MCF7/VP cells expressing MRP1; assay type: functional, cell-based; settings: Homo sapiens; in short: as §1
HL-60 [12] = assay: Cell cycle arrest in HL60 cells assessed as accumulation in G0/G1 phase at 6 uM; assay type: functional, Homo sapiens
In short: (§2)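 HL-60 cells exposed 24 or 48 h to drug or ethanol vehicle. Nuclei prepared by detergent-trypsin method: citrate/sucrose/DMSO buffer, trypsin, then trypsin inhibitor plus RNase A, then propidium iodide with spermine, 30 min at 4 °C. Filtered, resuspended, DNA content measured by flow cytometry. Percentages given for G0/G1, S and G2/M. Mean ± SEM.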

HL-60 [13] = assay: Cell cycle arrest in HL60 cells assessed as accumulation in S phase at 6 uM; assay type: functional, Homo sapiens; in short: as §2
HL-60 [14] = assay: Cell cycle arrest in HL60 cells assessed as accumulation in […] phase at 6 uM; assay type: functional, Homo sapiens; in short: as §2
A10 [15] = assay: Induction of microtubule loss in rat A10 cells after 24 hrs; assay type: functional, cell-based
In short: (§3)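 Rat A-10 smooth muscle cells were grown to near confluency on glass coverslips and treated for 24 h, with ethanol as control. Microtubules were stained by indirect immunofluorescence using monoclonal anti-β-tubulin and a fluorescein-conjugated anti-mouse IgG, then imaged by confocal laser scanning microscopy.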

NIH3T3 = assay: Induction of microtubule loss in NIH/3T3 cells after 24 hrs; assay type: functional, cell-based; settings: Mus musculus
MCF7 [16] = assay: Induction of microtubule loss in MCF7 cells after 24 hrs; assay type: functional, cell-based; settings: Homo sapiens
MCF7 [17] = assay: Effect on Waf1 protein expression in MCF7 cells after 24 hrs; assay type: functional, cell-based; settings: Homo sapiens
In short: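 MCF-7 cells exposed 24 h to the indicated concentrations or ethanol control. Cells lysed and protein levels assessed by Western blot. One of two similar experiments.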

A10 [18] = assay: Induction of microtubule depolymerization in rat A10 cells at 10 uM; assay type: functional, cell-based; in short: as §3
A10 [19] = assay: Prevention of paracrystal formation in rat A10 cells at 10 uM; assay type: functional, cell-based
Bos taurus = organism: Bos taurus; assay: Reduction of bovine brain tubulin polymerization
In short: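 Bovine brain tubulin was purified by three assembly/disassembly cycles followed by ion exchange. Tubulin at 67 μM (2.5 mg/mL) in 1 M glutamate, pH 6.6, with 4% DMSO was preincubated with compound (2–20 μM) or ethanol for 15 min at 0 °C. Then 0.5 mM GTP was added, samples were warmed to 37 °C, and A340 was followed for about 60 min.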

NCI/ADR = assay: Inhibition of P-glycoprotein activity assessed as increase in accumulation of [3H]vinblastine in NCI/ADR cells; assay type: cell-based; settings: Homo sapiens

GI50 (MDA-MB-231): 595 nM
GI50 (MDA-MB-435): 10.1 nM
GI50 (BT-549): > 1000 nM
GI50 (T47D): 563 nM
GI50 (CCRF-CEM): 58 nM
GI50 (HL-60 [2]): 64.7 nM
GI50 (K562): 84.6 nM
GI50 (MOLT-4): 285 nM
GI50 (RPMI-8226): 439 nM
GI50 (A549): 173 nM
GI50 (NCI-H226): 195 nM
GI50 (NCI-H23): 278 nM
GI50 (NCI-H460): 162 nM
GI50 (NCI-H522): 47.7 nM
GI50 (COLO 205): 190 nM
GI50 (HCC 2998): 317 nM
GI50 (HCT-116): 286 nM
GI50 (HCT-15): 127 nM
GI50 (HT-29): 281 nM
GI50 (SW-620): 236 nM
GI50 (U-251): 144 nM
GI50 (SK-MEL-2): 381 nM
GI50 (SK-MEL-28): > 1000 nM
GI50 (SK-MEL-5): 61.1 nM
GI50 (OVCAR-3): 28.8 nM
GI50 (OVCAR-4): 821 nM
GI50 (OVCAR-5): > 1000 nM
GI50 (OVCAR-8): 364 nM
GI50 (SK-OV-3): 506 nM
GI50 (786-0): 254 nM
GI50 (ACHN): 728 nM
GI50 (PC-3): 47.9 nM
GI50 (DU-145): 224 nM
GI50 (MCF7 [5]): 118 nM
IC50 (MCF7 [9]): 280 nM
Activity (Bos taurus): Dose-dependent effect
SMILES: COc1cc(CCc2cn(Cc3ccccc3)c3nc(N)nc(C)c23)cc(OC)c1OC
GI50 (NCI/ADR-RES): 145 nM
GI50 (Hs-578T): 283 nM
GI50 (MDA-N): < 10 nM
IC50 [1]: 280 nM
GI50 (SR): 31.4 nM
GI50 (EKVX): 424 nM
GI50 (HOP-92): 467 nM
GI50 [3]: 581 nM
GI50 (KM12): 194 nM
GI50 (SF-268): 669 nM
GI50 (SF-295): 41.8 nM
GI50 (SF-539): 74.5 nM
GI50 (SNB-19): 273 nM
GI50 (SNB-75): 358 nM
GI50 [4]: 250 nM
GI50 (Malme-3M): 283 nM
GI50 (M14): 77 nM
GI50 (UACC-257): 80.2 nM
GI50 (UACC-62): 39.9 nM
GI50 (IGROV-1): 61.1 nM
GI50 (A498): 136 nM
GI50 (CAKI-1): 366 nM
GI50 (RXF 393): 134 nM
GI50 (SN12C): 537 nM
GI50 (TK-10): 961 nM
GI50 (UO-31): 347 nM
IC50 (MCF7 [6]): 300 nM
IC50 [7]: 250 nM
IC50 [8]: 250 nM
IC50 [10]: 350 nM
IC50 [11]: 180 nM
Activity (HL-60 [12]): 80%
Activity (HL-60 [13]): 10.3%
Activity (HL-60 [14]): 9.7%
Activity (A10 [15]): Dose-dependent effect
Activity (NIH3T3): Active
Activity (MCF7 [16]): Active
Activity (MCF7 [17]): Active
Activity (A10 [18]): Active
Activity (A10 [19]): inactive

SMILES: COc1ccccc1CCc1cn(Cc2ccccc2)c2nc(N)nc(C)c12
IC50 [1]: 2500 nM
IC50 (MCF7 [6]): 2300 nM
IC50 [7]: 2700 nM
IC50 [8]: 2600 nM
Activity (NCI/ADR): Dose-dependent effect
